A short description of data set [1]: Inhibition of RNase H activity of full length HIV reverse transcriptase using RNA-DNA duplex HTS-1 substrate. Further details: species or system Human immunodeficiency virus.
Data set [2] can be described thus: Inhibition of HIV reverse transcriptase polymerase activity assessed as reduction in dNTP incorporation using 100 nucleotide DNA/18 nucleotide DNA as template/primer measured after 30 mins. Further details: species or system Human immunodeficiency virus. Put shortly: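 20 nM full-length RT with 40 nM template/primer (18-nt DNA primer on 100-nt DNA template) and 10 μM dNTPs in 50 mM Tris pH 7.8, 50 mM NaCl, 1% DMSO, rising compound concentrations; started with 6 mM MgCl2, 30 min at 37 °C, stopped with 100 mM EDTA. Mean ± standard deviation, ≥2 independent experiments.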

Data set [3] is described as follows: Cytotoxicity against human P4R5 cells. It is filed as cell-based.
The subject of data set [4] is Human immunodeficiency virus 1. Nature of the data set: Antiviral activity against HIV1 infected in human P4R5 cells assessed as reduction in viral infection preincubated with cells for 24 hrs followed by viral infection measured after 48 hrs by fluorescence based beta-galactosidase reporter gene assay. It is filed as functional, cell-based. The note with it: Human immunodeficiency virus 1, P4/R5. Put shortly:
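P4R5 indicator cells at 4 × 10^3 per well in DMEM/10% FBS with puromycin (1 μg/ml). Cells pretreated with 1% DMSO or varying drug concentrations for 24h, infected with HIV at MOI 1.25, then incubated 48h. Read-out: lysis, MUG substrate, 4-MU fluorescence (ex 365 nm, em 446 nm). Dose-response; mean ± SD from at least two independent experiments.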
In general terms: Reporter assays use an easily measured gene product as a stand-in for the process of interest.

Data set [5] is described as follows: Inhibition of strand transfer activity of HIV integrase expressed in Escherichia coli using 5'-[32P]-labeled oligonucleotide substrate after 60 mins by PAGE analysis. Also on record: species or system Human immunodeficiency virus. In a few lines: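 Recombinant IN (400 nM), purified with 10% glycerol in buffers, with 20 nM 5'-[32P] oligonucleotide substrate and inhibitor dilutions in 50 mM MOPS pH 7.2, 7.5 mM MgCl2, 14.3 mM 2-mercaptoethanol, 37 °C for 60 min; 10% DMSO controls. Products resolved on 20% polyacrylamide–7 M urea gels, quantified by phosphorimaging densitometry; IC50 by logistic nonlinear regression.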

In data set [6] the test system is Human immunodeficiency virus 1. Kind of data set: Antiviral activity against HIV1 infected in human CEM-SS cells assessed as reduction in virus-induced cytopathic effect after 6 days by MTS assay. The note with it: Human immunodeficiency virus 1, CEM-SS, 144 h. The class given is functional, cell-based. Put shortly: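 CEM-SS cells mixed with pre-titered HIV-1 IIIB and compound, incubated 6 days; virus titer set so virus-control wells lose 70–95% viability. Cell, virus, compound-toxicity and compound-only colorimetric controls on each plate; AZT positive control. Viability by MTS; EC50 derived; mean ± standard deviation from at least two independent experiments.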
For orientation: Cytopathic effects are the visible damage that an infection or toxin causes in cultured cells.

For data set [7], the system named is Human immunodeficiency virus type 1 reverse transcriptase (Human immunodeficiency virus 1), Q72547 [K103N]. Kind of data set: Inhibition of polymerase activity of HIV reverse transcriptase K103N mutant assessed as reduction in dNTP incorporation up to 10 uM using 100 nucleotide DNA/18 nucleotide DNA as template/primer measured after 30 mins. In a few lines: (§1)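 Mutant RT (20 nM) with 40 nM 18-nt DNA primer annealed to 100-nt DNA template and 10 μM dNTPs, in 50 mM Tris pH 7.8, 50 mM NaCl, 1% DMSO, with increasing compound up to 10 μM. Started with 6 mM MgCl2, run 30 min at 37 °C, stopped with 100 mM EDTA; DNA extension measured.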

The test system of data set [8] is Human immunodeficiency virus type 1 reverse transcriptase (Human immunodeficiency virus 1), Q72547 [Y181C]. Nature of the data set: Inhibition of polymerase activity of HIV reverse transcriptase Y181C mutant assessed as reduction in dNTP incorporation up to 10 uM using 100 nucleotide DNA/18 nucleotide DNA as template/primer measured after 30 mins. Put shortly: as §1

The source made the active and inactive calls. The rule behind the calls is not given here.

Take `Cc1c(CC2CCCCC2)n(COCc2cccc(Cl)c2F)c(=O)[nH]c1=O`: the IC50 (usually the midpoint of a concentration-inhibition curve) is more than 10 µM in data set [1] and 10 µM in data set [2]. Further, half-maximal cytotoxicity in data set [3] (CC50) was put at 38 µM. The half-maximal effective concentration (EC50) – broadly, the midpoint of the concentration-response curve – in data set [4] was determined as 0.83 µM.
For the compound `Cc1c(CC2CCCCC2)n(COCc2ccccc2)c(=O)[nH]c1=O`, the IC50 in data set [1] is more than 10 µM; in data set [2], 6.8 µM. The CC50 (usually the concentration at which the toxic effect on the cells reaches its halfway point) in data set [3] is more than 100 µM. Also, the EC50 in data set [4] is 0.065 µM.
As to `Cc1c(CC2CCCCC2)n(COCc2cccc(Cl)c2F)c(=O)n(O)c1=O`, the results for the IC50 in data set [1], in data set [2] and in data set [5] were 2.2 µM, more than 10 µM and more than 100 µM, respectively. In data set [3], the CC50 is more than 100 µM. In addition, the EC50 in data set [4] was more than 15 µM.
As to `Cc1c(CC2CCCCC2)n(COCc2ccc(C(F)(F)F)cc2)c(=O)n(O)c1=O`, the IC50 in data set [1] was 7.6 µM; in data set [2], 10 µM; in data set [5] it was more than 100 µM. Also, the CC50 in data set [3] was more than 100 µM. The EC50 in data set [4] was more than 15 µM.
As to `Cc1c(CC2CCCCC2)n(COCCc2ccc(F)cc2)c(=O)n(O)c1=O`, the results for the IC50 in data set [1], in data set [2] and in data set [5] were 3.9 µM, more than 10 µM and more than 100 µM, respectively. In data set [3], this compound returned a CC50 of more than 100 µM. In addition, the concentration for a half-maximal effect (EC50) in data set [4] turned out to be 10 µM.
For the compound `CCc1c(CC2CCCCC2)n(COCc2ccc(F)cc2)c(=O)[nH]c1=O`, the IC50 in data set [1] is more than 10 µM; in data set [2], 0.48 µM. This compound returned a CC50 in data set [3] of 42 µM. Moreover, in data set [4], the EC50 stood at 0.0075 µM.
Consider `CCc1c(CC2CCCCC2)n(COCc2ccc(C(F)(F)F)cc2)c(=O)n(O)c1=O`, for which the IC50 in data set [1] was 10 µM; in data set [2], 7 µM; in data set [5] it was more than 100 µM. For the same compound, in data set [3], the CC50 is more than 100 µM. Besides, in data set [4], the EC50 is 2.4 µM.
For `CCc1c(CC2CCCCC2)n(COCc2cccc(Cl)c2F)c(=O)[nH]c1=O`, the 50% inhibitory concentration (IC50) in data set [1] is more than 10 µM; in data set [2], 1.5 µM. Moreover, the cytotoxic concentration (CC50) in data set [3] was 32 µM. Further, the EC50 in data set [4] turned out to be 0.048 µM.
Turning to `Cc1c(CC2CCCCC2)n(COCc2ccccc2)c(=O)n(O)c1=O`, the values for the IC50 in data set [1], in data set [2] and in data set [5] were 3.1 µM, more than 10 µM and more than 100 µM, respectively. This compound displayed a CC50 in data set [3] of more than 100 µM. In addition, the concentration for a half-maximal effect (EC50) in data set [4] is more than 15 µM.
Take `CCc1c(CC2CCCCC2)n(COCc2ccc(F)c(F)c2)c(=O)n(O)c1=O`: the results for the IC50 in data set [1], in data set [2] and in data set [5] were 1.7 µM, more than 10 µM and more than 100 µM, respectively. This compound had a CC50 in data set [3] of more than 100 µM. Also, the concentration giving a half-maximal response (EC50) in data set [4] turned out to be 4.1 µM.
For the compound `CCc1c(CC2CCCCC2)n(COCc2cccc(Cl)c2F)c(=O)n(O)c1=O`, the figures for the IC50 in data set [1], in data set [2] and in data set [5] were 1.1 µM, 6.5 µM and more than 100 µM, respectively. For the same compound, the EC50 in data set [6] was determined as 1.8 µM; in data set [4] it was 0.42 µM. The compound also gave a CC50 in data set [3] of more than 100 µM.
In the case of `CCc1c(CC2CCCCC2)n(COCc2ccc(C)cc2)c(=O)n(O)c1=O`, the values for the IC50 in data set [1], in data set [2] and in data set [5] were 2.1 µM, 6.5 µM and more than 100 µM, respectively. The compound further gave a CC50 in data set [3] of more than 100 µM. For the same compound, the EC50 in data set [4] was determined as 0.43 µM.
As for `CC(C)c1c(Cc2ccccc2)n(COCc2ccccc2)c(=O)[nH]c1=O`, the figures for the IC50 in data set [1] and in data set [2] were more than 10 µM and 0.42 µM, respectively. Moreover, the CC50 in data set [3] was determined as 58 µM. Further, in data set [4], the EC50 was determined as 0.011 µM.
For `CC(C)c1c(CC2CCCCC2)n(COCc2ccc(F)cc2)c(=O)[nH]c1=O`, in that order: more than 10 µM, 0.3 µM, 31 µM and 0.0072 µM.
Consider `CC(C)c1c(CC2CCCCC2)n(COCc2ccccc2)c(=O)[nH]c1=O`, for which the IC50 in data set [1] is more than 10 µM; in data set [2], 0.085 µM. In addition, the CC50 in data set [3] stood at 23 µM. Also, the EC50 in data set [4] came to 0.0052 µM.
For the compound `Cc1c(CC2CCCCC2)n(COCCc2ccc(F)cc2)c(=O)[nH]c1=O`, the IC50 in data set [1] and in data set [2] was more than 10 µM throughout. In addition, the CC50 in data set [3] came out at 56 µM. In addition, the EC50 in data set [4] was found to be 5.3 µM.
Regarding `Cc1c(CC2CCCCC2)n(COCc2ccc(C(F)(F)F)cc2)c(=O)[nH]c1=O`, the IC50 in data set [1] is more than 10 µM; in data set [2], 10 µM. The compound further displayed a CC50 in data set [3] of more than 100 µM. The EC50 in data set [4] stood at 0.8 µM.
As to `CC(C)c1c(CC2CCCCC2)n(COCc2ccc(F)cc2)c(=O)n(O)c1=O`, the IC50 is 2.7 µM in data set [1], 9.9 µM in data set [2] and more than 100 µM in data set [5]. The same compound came in with a CC50 in data set [3] of more than 100 µM. Also, the EC50 in data set [4] stood at 2.4 µM.
As to `CC(C)c1c(CC2CCCCC2)n(COCc2ccccc2)c(=O)n(O)c1=O`, the inhibition result in data set [7] and in data set [8] was “inactive” in each case. In addition, the results for the IC50 in data set [1], in data set [2] and in data set [5] were 5.2 µM, 0.45 µM and more than 100 µM, respectively. Also, in data set [3], the half-maximal cytotoxic concentration (CC50) is more than 100 µM. For the same compound, the EC50 in data set [4] came to 0.026 µM.
`CCc1c(CC2CCCCC2)n(COCc2ccccc2)c(=O)n(O)c1=O`: the IC50 in data set [1] was 5.5 µM; in data set [2], 2.3 µM; in data set [5] it was more than 100 µM. Also, the EC50 in data set [6] was found to be 0.56 µM; in data set [4] it was 0.059 µM. The compound further gave a CC50 in data set [3] of more than 100 µM.
Regarding `CCc1c(CC2CCCCC2)n(COCc2ccccc2)c(=O)[nH]c1=O`, the values for the concentration for half-maximal inhibition (IC50) in data set [1] and in data set [2] were more than 10 µM and 0.22 µM, respectively. In data set [3], this compound gave a cytotoxic concentration (CC50) of more than 50 µM. Moreover, the EC50 in data set [4] was 0.0062 µM.
For the compound `CCc1c(CC2CCCCC2)n(COCc2ccc(F)c(F)c2)c(=O)[nH]c1=O`, the figures for the IC50 in data set [1] and in data set [2] were more than 10 µM and 0.82 µM, respectively. In data set [3], this compound yielded a CC50 of 29 µM. In addition, the EC50 in data set [4] stood at 0.014 µM.
For the compound `CCc1c(CC2CCCCC2)n(COCc2ccc(C)cc2)c(=O)[nH]c1=O`, the IC50 is more than 10 µM in data set [1] and 0.36 µM in data set [2]. The compound also gave a CC50 in data set [3] of 30 µM. The EC50 in data set [4] is 0.011 µM.
In the case of `CCc1c(CC2CCCCC2)n(COCc2ccc(C(F)(F)F)cc2)c(=O)[nH]c1=O`, the IC50 is more than 10 µM in data set [1] and 0.81 µM in data set [2]. The half-maximal cytotoxic concentration (CC50) in data set [3] stood at 28 µM. In addition, in data set [4], the EC50 is 0.039 µM.
For `Cc1c(CC2CCCCC2)n(COCc2ccc(F)c(F)c2)c(=O)n(O)c1=O`, the IC50 was 4.6 µM in data set [1], 10 µM in data set [2] and more than 100 µM in data set [5]. The compound also displayed a CC50 in data set [3] of more than 100 µM. Besides, the EC50 in data set [4] is more than 15 µM.
In the case of `CCc1c(CC2CCCCC2)n(COCc2ccc(F)cc2)c(=O)n(O)c1=O`, the IC50 in data set [1] was 5.8 µM; in data set [2], 1.5 µM; in data set [5], more than 100 µM. In addition, the half-maximal effective concentration (EC50) in data set [6] was found to be 0.32 µM; in data set [4], 0.039 µM. Also, the CC50 in data set [3] is more than 100 µM.
Take `Cc1c(CC2CCCCC2)n(COCc2ccc(F)c(F)c2)c(=O)[nH]c1=O`: the half-maximal inhibitory concentration (IC50) was more than 10 µM in data set [1] and 10 µM in data set [2]. The compound also returned a CC50 in data set [3] of 65 µM. Also, the EC50 in data set [4] worked out at 0.21 µM.

(Values after ChEMBL document CHEMBL4004841, “6-Cyclohexylmethyl-3-hydroxypyrimidine-2,4-dione as an inhibitor scaffold of HIV reverase transcriptase: Impacts of the 3-OH on inhibiting RNase H and polymerase” (Eur J Med Chem, 2017).)
